Active and inactive are the calls of the source. The calls are words filed in the database; no cut-off is given here.
What was measured:
[1] = molecular target: T1, Ribosomal protein S6 kinase alpha-3 (Homo sapiens, UniProt P51812); experiment: Inhibition of RSK2 after 60 mins
Outline: (§1)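 Recombinant RSK2 (20 ng) preincubated 20 min at room temperature with compound in HEPES pH 7.4 buffer (MgCl2, EGTA, Tween 20, BGG) with 25 μM S6 peptide; started with ATP (10 μM final), 60 min at room temperature. ADP Quest fluorescence read at ex 530/em 590 nm. IC50 from curves of ≥3 independent tests, measured when inhibition at 10 μM exceeded 30%.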

[2] = system: MCF7; experiment: Antiproliferative activity against human MCF7 cells over expressing RSK2 at 100 uM after 48 hrs by MTT assay; format: functional; details: MCF7, 48 h
Outline: (§2)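 Formazan dissolved in DMSO, absorbance read at 570 nm. Inhibition = (1 − A570 compound/A570 control)×100. Screening concentration 100 μM (control 10 μM). IC50 from curves, ≥3 independent tests, attempted when inhibition at 100 μM exceeded 40%.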

[3] = system: HCT-116; experiment: Antiproliferative activity against human HCT116 cells over expressing RSK2 at 100 uM after 48 hrs by MTT assay; format: functional; details: HCT-116, 48 h; outline: as §2
[4] = system: MDA-MB-231; experiment: Antiproliferative activity against human MDA-MB-231 cells over expressing RSK2 at 100 uM after 48 hrs by MTT assay; format: functional; details: MDA-MB-231, 48 h; outline: as §2
[5] = system: MDA-MB-231; experiment: Antiproliferative activity against human MDA-MB-231 cells over expressing RSK2 after 48 hrs by MTT assay; format: functional, cell-based; details: MDA-MB-231, 48 h; outline: as §2
[6] = system: HCT-116; experiment: Antiproliferative activity against human HCT116 cells over expressing RSK2 after 48 hrs by MTT assay; format: functional, cell-based; details: HCT-116, 48 h; outline: as §2
[7] = system: MCF7; experiment: Antiproliferative activity against human MCF7 cells over expressing RSK2 after 48 hrs by MTT assay; format: functional, cell-based; details: MCF7, 48 h; outline: as §2
[8] = molecular target: Serine/threonine-protein kinase pim-1 (Homo sapiens) (UniProt P11309); experiment: Inhibition of PIM1 at 10 uM
Serine/threonine-protein kinase pim-1 (Homo sapiens), sequence (P11309 whole entry, looked up): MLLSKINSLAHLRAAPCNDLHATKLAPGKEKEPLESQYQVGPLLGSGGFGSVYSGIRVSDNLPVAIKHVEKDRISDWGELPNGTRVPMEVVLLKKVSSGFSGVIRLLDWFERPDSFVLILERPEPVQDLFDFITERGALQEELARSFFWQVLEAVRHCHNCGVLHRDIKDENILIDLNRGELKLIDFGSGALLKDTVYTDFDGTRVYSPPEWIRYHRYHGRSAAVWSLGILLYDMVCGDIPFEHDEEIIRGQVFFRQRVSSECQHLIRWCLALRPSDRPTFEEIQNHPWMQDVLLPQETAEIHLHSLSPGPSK
Outline: (§3)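 Serine/threonine kinase profiling by an outside contract service following manufacturer protocols, ATP at Km for each enzyme; percent inhibition at 10 μM.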

[9] = molecular target: Protein kinase C alpha type (Homo sapiens) (UniProt P17252); experiment: Inhibition of PKCalpha at 10 uM; outline: as §3
[10] = molecular target: Glycogen synthase kinase-3 alpha (Homo sapiens) (UniProt P49840); experiment: Inhibition of GSK3alpha at 10 uM; outline: as §3
Glycogen synthase kinase-3 alpha (Homo sapiens), sequence (P49840 2-483 limits assumed): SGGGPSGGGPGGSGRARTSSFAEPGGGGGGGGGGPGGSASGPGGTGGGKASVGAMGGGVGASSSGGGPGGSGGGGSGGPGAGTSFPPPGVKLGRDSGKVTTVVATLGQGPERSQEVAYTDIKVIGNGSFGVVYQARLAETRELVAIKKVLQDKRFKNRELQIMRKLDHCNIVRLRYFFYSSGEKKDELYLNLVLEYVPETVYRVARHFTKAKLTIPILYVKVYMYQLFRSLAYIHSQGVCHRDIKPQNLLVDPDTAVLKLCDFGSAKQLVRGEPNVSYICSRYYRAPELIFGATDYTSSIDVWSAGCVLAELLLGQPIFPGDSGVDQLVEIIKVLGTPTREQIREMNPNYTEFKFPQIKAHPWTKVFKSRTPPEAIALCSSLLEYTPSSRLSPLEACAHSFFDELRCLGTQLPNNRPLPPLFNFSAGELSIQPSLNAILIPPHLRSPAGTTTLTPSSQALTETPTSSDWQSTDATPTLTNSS

[11] = molecular target: Platelet-derived growth factor receptor alpha (Homo sapiens) (UniProt P16234); experiment: Inhibition of PDGFRalpha at 10 uM by ELISA based method
Platelet-derived growth factor receptor alpha (Homo sapiens), sequence (P16234 whole entry): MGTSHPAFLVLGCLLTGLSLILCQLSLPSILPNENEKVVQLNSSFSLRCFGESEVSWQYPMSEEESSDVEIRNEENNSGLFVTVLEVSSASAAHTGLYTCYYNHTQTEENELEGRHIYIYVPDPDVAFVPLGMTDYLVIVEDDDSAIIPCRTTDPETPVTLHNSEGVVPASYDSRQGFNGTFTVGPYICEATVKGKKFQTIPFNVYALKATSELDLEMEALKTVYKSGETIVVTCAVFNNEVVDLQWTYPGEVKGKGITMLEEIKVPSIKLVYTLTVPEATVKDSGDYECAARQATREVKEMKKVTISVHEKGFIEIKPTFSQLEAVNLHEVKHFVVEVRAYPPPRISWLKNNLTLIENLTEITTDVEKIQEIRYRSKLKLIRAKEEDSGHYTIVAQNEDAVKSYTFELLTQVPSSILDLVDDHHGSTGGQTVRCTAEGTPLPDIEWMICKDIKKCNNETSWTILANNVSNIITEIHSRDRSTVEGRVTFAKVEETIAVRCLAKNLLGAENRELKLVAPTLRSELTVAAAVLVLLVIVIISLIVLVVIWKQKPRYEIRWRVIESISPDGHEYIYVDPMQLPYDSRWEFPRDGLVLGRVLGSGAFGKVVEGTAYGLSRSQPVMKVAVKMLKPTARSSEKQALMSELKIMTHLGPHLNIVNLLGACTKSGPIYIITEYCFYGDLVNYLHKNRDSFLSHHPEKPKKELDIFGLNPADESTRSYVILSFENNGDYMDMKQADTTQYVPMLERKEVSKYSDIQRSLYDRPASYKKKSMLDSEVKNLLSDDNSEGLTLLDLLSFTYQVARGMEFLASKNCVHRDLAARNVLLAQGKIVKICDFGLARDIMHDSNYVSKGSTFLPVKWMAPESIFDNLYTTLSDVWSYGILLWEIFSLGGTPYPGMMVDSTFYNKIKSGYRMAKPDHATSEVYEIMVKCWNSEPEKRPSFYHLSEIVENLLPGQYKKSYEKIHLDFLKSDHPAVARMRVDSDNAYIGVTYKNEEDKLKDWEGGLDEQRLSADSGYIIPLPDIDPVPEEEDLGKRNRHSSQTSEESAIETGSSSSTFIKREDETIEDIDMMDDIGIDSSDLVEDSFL
Outline: (§4)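 Tyrosine kinase profiling by ELISA-based method, ATP at Km for each enzyme; percent inhibition at 10 μM, mean of at least two independent tests.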

[12] = system: MDA-MB-231; experiment: Antimigratory activity against human MDA-MB-231 cells at 5 uM after 48 hrs by wound-healing assay; format: functional, cell-based
Outline: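 MDA-MB-231 grown 24 h to confluence in six-well plates, monolayer scratched with a pipet tip, washed, then kept in serum-free DMEM with compound (0.5 and 5 μM) for 48 h; migration photographed by phase-contrast microscopy at 0 and 48 h.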

[13] = molecular target: Proto-oncogene tyrosine-protein kinase Src (Homo sapiens) (UniProt P12931); experiment: Inhibition of c-Src at 10 uM by ELISA based method; outline: as §4
Proto-oncogene tyrosine-protein kinase Src (Homo sapiens), sequence (P12931 2-536 limits assumed): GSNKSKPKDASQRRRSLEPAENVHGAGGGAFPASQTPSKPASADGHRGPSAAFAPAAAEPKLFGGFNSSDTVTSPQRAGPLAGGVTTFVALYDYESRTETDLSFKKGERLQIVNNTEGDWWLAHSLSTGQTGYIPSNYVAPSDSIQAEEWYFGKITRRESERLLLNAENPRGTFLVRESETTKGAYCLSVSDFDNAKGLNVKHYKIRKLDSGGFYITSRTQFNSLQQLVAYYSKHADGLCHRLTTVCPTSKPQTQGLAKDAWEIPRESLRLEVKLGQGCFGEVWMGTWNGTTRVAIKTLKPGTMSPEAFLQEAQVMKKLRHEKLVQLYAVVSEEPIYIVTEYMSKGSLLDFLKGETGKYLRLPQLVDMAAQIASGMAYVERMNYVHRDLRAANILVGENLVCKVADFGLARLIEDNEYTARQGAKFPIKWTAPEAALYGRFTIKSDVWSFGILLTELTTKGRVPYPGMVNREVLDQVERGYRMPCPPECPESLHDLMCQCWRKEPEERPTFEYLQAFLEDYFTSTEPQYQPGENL

[14] = molecular target: Tyrosine-protein kinase ABL1 (Homo sapiens) (UniProt P00519); experiment: Inhibition of ABL at 10 uM by ELISA based method; outline: as §4
[15] = molecular target: Mitogen-activated protein kinase 14 (Homo sapiens) (UniProt Q16539); experiment: Inhibition of p38alpha at 10 uM; outline: as §3
Mitogen-activated protein kinase 14 (Homo sapiens), sequence (Q16539 whole entry): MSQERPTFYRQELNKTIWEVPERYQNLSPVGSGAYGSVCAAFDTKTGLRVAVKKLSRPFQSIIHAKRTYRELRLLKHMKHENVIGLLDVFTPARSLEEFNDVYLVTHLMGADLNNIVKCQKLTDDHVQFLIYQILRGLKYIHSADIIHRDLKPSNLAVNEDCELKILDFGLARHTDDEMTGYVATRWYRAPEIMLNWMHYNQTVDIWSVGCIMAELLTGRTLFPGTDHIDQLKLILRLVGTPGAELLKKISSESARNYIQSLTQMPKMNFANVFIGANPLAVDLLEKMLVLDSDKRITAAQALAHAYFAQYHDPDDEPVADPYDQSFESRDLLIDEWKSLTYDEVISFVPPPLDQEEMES

[16] = molecular target: Epidermal growth factor receptor (Homo sapiens) (UniProt P00533); experiment: Inhibition of EGFR at 10 uM by ELISA based method; outline: as §4
[17] = molecular target: Vascular endothelial growth factor receptor 2 (Homo sapiens) (UniProt P35968); experiment: Inhibition of KDR at 10 uM by ELISA based method; outline: as §4
[18] = molecular target: Mitogen-activated protein kinase 9 (Homo sapiens) (UniProt P45984); experiment: Inhibition of JNK2 at 10 uM; outline: as §3
[19] = molecular target: Platelet-derived growth factor receptor beta (Homo sapiens) (UniProt P09619); experiment: Inhibition of PDGFRbeta at 10 uM by ELISA based method; outline: as §4
[20] = molecular target: Proto-oncogene tyrosine-protein kinase receptor Ret (Homo sapiens) (UniProt P07949); experiment: Inhibition of RET at 10 uM by ELISA based method; outline: as §4
Proto-oncogene tyrosine-protein kinase receptor Ret (Homo sapiens), sequence (P07949 whole entry): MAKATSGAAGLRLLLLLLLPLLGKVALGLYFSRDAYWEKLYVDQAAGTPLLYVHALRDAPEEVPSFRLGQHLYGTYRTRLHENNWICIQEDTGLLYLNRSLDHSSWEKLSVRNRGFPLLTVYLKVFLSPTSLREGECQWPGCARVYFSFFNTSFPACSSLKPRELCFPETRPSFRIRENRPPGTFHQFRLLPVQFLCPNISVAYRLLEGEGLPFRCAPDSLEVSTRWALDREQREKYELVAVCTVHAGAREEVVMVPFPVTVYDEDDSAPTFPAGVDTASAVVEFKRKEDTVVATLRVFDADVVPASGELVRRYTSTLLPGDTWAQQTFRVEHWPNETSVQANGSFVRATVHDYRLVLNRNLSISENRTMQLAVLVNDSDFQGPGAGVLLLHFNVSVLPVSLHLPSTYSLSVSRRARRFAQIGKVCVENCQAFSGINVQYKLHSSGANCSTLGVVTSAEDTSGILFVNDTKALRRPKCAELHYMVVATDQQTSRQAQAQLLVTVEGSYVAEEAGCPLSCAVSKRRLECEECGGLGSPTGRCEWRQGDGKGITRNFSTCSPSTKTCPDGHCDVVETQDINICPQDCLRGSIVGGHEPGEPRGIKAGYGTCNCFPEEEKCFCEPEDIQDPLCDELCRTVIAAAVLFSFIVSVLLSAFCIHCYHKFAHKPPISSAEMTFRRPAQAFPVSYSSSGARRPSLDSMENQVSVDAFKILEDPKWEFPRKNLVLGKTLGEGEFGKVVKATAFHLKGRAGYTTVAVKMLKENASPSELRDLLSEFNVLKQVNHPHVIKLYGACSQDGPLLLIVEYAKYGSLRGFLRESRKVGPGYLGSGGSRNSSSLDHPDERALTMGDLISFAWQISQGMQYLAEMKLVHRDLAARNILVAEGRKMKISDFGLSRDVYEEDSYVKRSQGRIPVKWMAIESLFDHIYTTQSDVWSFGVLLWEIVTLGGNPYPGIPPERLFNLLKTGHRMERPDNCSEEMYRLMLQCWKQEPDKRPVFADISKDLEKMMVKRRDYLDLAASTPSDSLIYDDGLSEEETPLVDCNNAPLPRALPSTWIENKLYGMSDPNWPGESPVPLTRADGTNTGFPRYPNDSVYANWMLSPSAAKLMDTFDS

[21] = molecular target: Ephrin type-A receptor 2 (Homo sapiens) (UniProt P29317); experiment: Inhibition of EPHA2 at 10 uM by ELISA based method; outline: as §4
[22] = molecular target: Fibroblast growth factor receptor 1 (Homo sapiens) (UniProt P11362); experiment: Inhibition of FGFR1 at 10 uM by ELISA based method; outline: as §4
[23] = molecular target: Mast/stem cell growth factor receptor Kit (Homo sapiens) (UniProt P10721); experiment: Inhibition of c-Kit at 10 uM by ELISA based method; outline: as §4
[24] = molecular target: Mitogen-activated protein kinase 3 (Homo sapiens) (UniProt P27361); experiment: Inhibition of ERK1 at 10 uM; outline: as §3
Mitogen-activated protein kinase 3 (Homo sapiens), sequence (P27361 whole entry): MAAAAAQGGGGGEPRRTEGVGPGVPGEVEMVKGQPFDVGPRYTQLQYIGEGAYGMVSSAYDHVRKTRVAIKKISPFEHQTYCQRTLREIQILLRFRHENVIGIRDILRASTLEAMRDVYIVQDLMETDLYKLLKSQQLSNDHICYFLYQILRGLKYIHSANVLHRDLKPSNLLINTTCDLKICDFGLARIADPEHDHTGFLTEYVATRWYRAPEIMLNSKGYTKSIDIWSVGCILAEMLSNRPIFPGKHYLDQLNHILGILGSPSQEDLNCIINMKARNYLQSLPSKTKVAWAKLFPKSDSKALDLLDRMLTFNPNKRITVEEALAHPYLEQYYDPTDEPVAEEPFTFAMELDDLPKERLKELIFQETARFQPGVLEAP

[25] = molecular target: Ribosomal protein S6 kinase alpha-5 (Homo sapiens) (UniProt O75582); experiment: Inhibition of MSK1 at 10 uM; outline: as §3
[26] = molecular target: T1, Ribosomal protein S6 kinase alpha-3; experiment: Inhibition of RSK2 at 10 uM; outline: as §1
[27] = molecular target: RAC-alpha serine/threonine-protein kinase (Homo sapiens) (UniProt P31749); experiment: Inhibition of AKT1 at 10 uM; outline: as §3
[28] = molecular target: Ribosomal protein S6 kinase beta-1 (Homo sapiens) (UniProt P23443); experiment: Inhibition of p70S6K at 10 uM; outline: as §3
[29] = molecular target: Vascular endothelial growth factor receptor 1 (Homo sapiens) (UniProt P17948); experiment: Inhibition of Flt1 at 10 uM by ELISA based method; outline: as §4
[30] = molecular target: 3-phosphoinositide-dependent protein kinase 1 (Homo sapiens) (UniProt O15530); experiment: Inhibition of PDK1 at 10 uM

T1 sequence (P51812 whole entry): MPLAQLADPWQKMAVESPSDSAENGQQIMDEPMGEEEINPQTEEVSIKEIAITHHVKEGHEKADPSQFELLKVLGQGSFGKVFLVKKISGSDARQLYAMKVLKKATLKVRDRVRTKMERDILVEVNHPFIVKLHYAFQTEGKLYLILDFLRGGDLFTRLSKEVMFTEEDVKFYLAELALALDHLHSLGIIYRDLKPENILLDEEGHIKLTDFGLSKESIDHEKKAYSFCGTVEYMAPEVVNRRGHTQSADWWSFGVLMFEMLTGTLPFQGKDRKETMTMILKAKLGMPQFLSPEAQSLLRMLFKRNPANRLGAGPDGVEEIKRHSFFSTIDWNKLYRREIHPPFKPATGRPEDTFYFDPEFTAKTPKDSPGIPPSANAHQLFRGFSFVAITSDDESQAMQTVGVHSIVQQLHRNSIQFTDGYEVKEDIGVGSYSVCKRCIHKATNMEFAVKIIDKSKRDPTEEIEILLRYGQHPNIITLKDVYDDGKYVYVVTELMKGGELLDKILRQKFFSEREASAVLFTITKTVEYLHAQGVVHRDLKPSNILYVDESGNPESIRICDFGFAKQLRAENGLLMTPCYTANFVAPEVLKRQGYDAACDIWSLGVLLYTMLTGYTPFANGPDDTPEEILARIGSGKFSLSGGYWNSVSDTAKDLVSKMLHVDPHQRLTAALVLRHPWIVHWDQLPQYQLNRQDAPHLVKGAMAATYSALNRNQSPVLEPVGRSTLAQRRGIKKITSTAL

## O=C1c2ccccc2C(=O)N1CNc1ccc(N2CCOCC2)cc1
[1]
  IC50: 0.95 µM
[2]
  inhibition at 100 µM: 31.2%
[3]
  inhibition at 100 µM: 13.2%
[4]
  inhibition at 100 µM: 6.89%

## N#Cc1nc(/N=N/c2ccccc2)[nH]c1O
[1]
  IC50: 7.04 µM
[2]
  inhibition at 100 µM: 0%
[3]
  inhibition at 100 µM: 4.8%
[4]
  inhibition at 100 µM: 12.1%

## O=C1NC(=O)C(=NNc2ccc(O)cc2)C(=O)N1
[1]
  IC50: 1.58 µM
[5]
  IC50: 9.69 µM
[6]
  IC50: > 100 µM
[2]
  inhibition at 100 µM: 85.8%
[3]
  inhibition at 100 µM: 49.1%
[4]
  inhibition at 100 µM: 97.9%
[7]
  IC50: 15.6 µM

## Nc1n[nH]c(N)c1/N=N/c1ccc(S(N)(=O)=O)cc1
[1]
  IC50: 5.5 µM
[2]
  inhibition at 100 µM: 32.9%
[3]
  inhibition at 100 µM: 6.98%
[4]
  inhibition at 100 µM: 18.5%

## Cc1ccc2nc(-c3cc(N)cc(C)c3O)oc2c1
[1]
  IC50: 1.38 µM
[5]
  IC50: > 100 µM
[6]
  IC50: > 100 µM
[2]
  inhibition at 100 µM: 45.1%
[3]
  inhibition at 100 µM: 44.2%
[4]
  inhibition at 100 µM: 54.7%
[7]
  IC50: > 100 µM

## O=C(Nc1ccccc1O)c1cnns1
[1]
  IC50: 3.03 µM
[5]
  IC50: > 100 µM
[6]
  IC50: > 100 µM
[2]
  inhibition at 100 µM: 32.7%
[3]
  inhibition at 100 µM: 43.2%
[4]
  inhibition at 100 µM: 46.5%

## COc1cc(/C=N/n2cnnc2)cc(I)c1O
[1]
  IC50: 16.2 µM

## O=c1[nH]c(=O)c2ncc(-c3ccc(O)cc3)nc2[nH]1
[1]
  IC50: 14.5 µM

## Cc1c(N)ccc2[nH]c(-c3ccc(N)cc3)nc12
[8]
  inhibition: 86.8%
[9]
  inhibition: -0.4%
[10]
  inhibition: 3.5%
[11]
  inhibition: 1.4%
[12]
  Activity: Active
[13]
  inhibition: 8.2%
[14]
  inhibition: 7.4%
[5]
  IC50: 16.1 µM
[15]
  inhibition: 2.7%
[16]
  inhibition: 44.9%
[6]
  IC50: 30.2 µM
[17]
  inhibition: 21.9%
[18]
  inhibition: -1.4%
[19]
  inhibition: 62.8%
[20]
  inhibition: 0.6%
[21]
  inhibition: 24%
[22]
  inhibition: 15.5%
[23]
  inhibition: 11.5%
[2]
  inhibition at 100 µM: 98.3%
[24]
  inhibition: -4.4%
[25]
  inhibition: 3.1%
[3]
  inhibition at 100 µM: 89.6%
[26]
  inhibition: 95.5%
[27]
  inhibition: -2.5%
[28]
  inhibition: 6.2%
[29]
  inhibition: 12.5%
[4]
  inhibition at 100 µM: 89.2%
[7]
  IC50: 25.5 µM

## Cc1c(N)ccc2nc(-c3ccc(N)cc3)[nH]c12
[1]
  IC50: 0.32 µM

## Cc1c(O)ccc(/N=N/c2ccc(S(=O)(=O)O)cc2)c1C
[1]
  IC50: 15.1 µM

## Clc1ccc2c(c1)SNC(c1ccccc1)=N2
[1]
  IC50: 2.88 µM
[2]
  inhibition at 100 µM: 3.6%
[3]
  inhibition at 100 µM: 6.5%
[4]
  inhibition at 100 µM: 0%

## O=C(NNc1ccc(C(F)(F)F)cn1)c1ccccc1Cl
[1]
  IC50: 13.2 µM

## Oc1ccc(NCn2nnc3ccccc32)cc1
[1]
  IC50: 0.48 µM
[8]
  inhibition: 0.7%
[10]
  inhibition: 29.3%
[11]
  inhibition: -6.9%
[13]
  inhibition: 14.2%
[14]
  inhibition: 8.6%
[5]
  IC50: 14.9 µM
[15]
  inhibition: 13%
[16]
  inhibition: 32.4%
[6]
  IC50: 56.2 µM
[17]
  inhibition: 16.9%
[18]
  inhibition: 11%
[30]
  inhibition: -5.8%
[19]
  inhibition: 55.2%
[20]
  inhibition: 10%
[21]
  inhibition: 38.2%
[22]
  inhibition: 31.3%
[23]
  inhibition: 15.6%
[2]
  inhibition at 100 µM: 97%
[24]
  inhibition: 2.8%
[25]
  inhibition: 10.1%
[3]
  inhibition at 100 µM: 91.6%
[26]
  inhibition: 89.2%
[27]
  inhibition: 8.6%
[28]
  inhibition: 6.9%
[29]
  inhibition: 2.4%
[4]
  inhibition at 100 µM: 98.8%
[7]
  IC50: 18 µM

## O=C(O)c1ccc(/N=N/c2ccc(O)c3ncccc23)cc1
[1]
  IC50: 3.47 µM
[2]
  inhibition at 100 µM: 36.7%
[3]
  inhibition at 100 µM: 28.4%
[4]
  inhibition at 100 µM: 22.2%

## Cc1cc(N)cc2[nH]c(-c3ccccc3)nc12
[1]
  IC50: 1.06 µM
[2]
  inhibition at 100 µM: 21.3%
[3]
  inhibition at 100 µM: 32.6%
[4]
  inhibition at 100 µM: 45.8%

## Nc1nc2nc(O)nc(O)c2s1
[1]
  IC50: 9.99 µM

Reference: ChEMBL document CHEMBL1773035, “SHAFTS: a hybrid approach for 3D molecular similarity calculation. 2. Prospective case study in the discovery of diverse p90 ribosomal S6 protein kinase 2 inhibitors to suppress cell migration” (J Med Chem, 2011)
